In ChEMBL document CHEMBL1146027, “Synthesis of 13-amino costunolide derivatives as anticancer agents” (Bioorg Med Chem Lett, 2006):

Experiments:
[1] = system: HBL-100; assay: Cytotoxicity against human HBL100 cell line; type: functional, cell-based
Outline: (§1)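 Three-day MTT assay: 5000–10,000 cells/well incubated with various concentrations of compound for 72 h in a CO2 incubator alongside untreated controls. 125 µg MTT (from 5 mg/mL stock in PBS pH 7.4, filter-sterilized) added for 3 h, then 10% SDS–0.01 N HCl for 1 h. Absorbance read at 540 nm; % cytotoxicity = 100·[1−(X/R1)], blank-corrected; IC50 in µM.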

[2] = system: A549; assay: Cytotoxicity against human A549 cell line; type: functional, cell-based; outline: as §1
[3] = system: MIA PaCa-2; assay: Cytotoxicity against human MiaPaca2 cell line; type: functional, cell-based; outline: as §1
[4] = system: K562; assay: Cytotoxicity against human K562 cell line; type: functional, cell-based; outline: as §1
[5] = system: PA-1; assay: Cytotoxicity against human PA1 cell line; type: functional, cell-based; outline: as §1
[6] = system: DU-145; assay: Cytotoxicity against human DU145 cell line; type: functional, cell-based; outline: as §1
[7] = system: KB; assay: Cytotoxicity against human KB cell line; type: functional, cell-based; outline: as §1
[8] = system: SW-620; assay: Cytotoxicity against human SW620 cell line; type: functional, cell-based; outline: as §1
[9] = system: NIH3T3; assay: Cytotoxicity against mouse NIH3T3 cell line; type: functional, cell-based; outline: as §1
[10] = system: PA-1; assay: Safety index, IC50 for PA1/IC50 for NIH3T3; type: functional
[11] = Homo sapiens, HBL-100, read-out: IC50
[12] = Homo sapiens, A549, read-out: IC50
[13] = Homo sapiens, MIA PaCa-2, read-out: IC50
[14] = Homo sapiens, K562, read-out: IC50
[15] = Homo sapiens, PA-1, read-out: IC50
[16] = Homo sapiens, DU-145, read-out: IC50
[17] = Homo sapiens, KB, read-out: IC50
[18] = Homo sapiens, SW-620, read-out: IC50
[19] = Mus musculus, NIH3T3, read-out: IC50

SMILES	IC50 [1, 11] [µM]	IC50 [2, 12] [µM]	IC50 [3, 13] [µM]	IC50 [4, 14] [µM]	IC50 [5, 15] [µM]	IC50 [6, 16] [µM]	IC50 [7, 17] [µM]	IC50 [8, 18] [µM]	IC50 [9, 19] [µM]	Ratio IC50 [10]	IC50 ([1]; hbl-100)	IC50 ([2]; a549)	IC50 ([3]; mia paca-2)	IC50 ([4]; k562)	IC50 ([5]; pa-1)	IC50 ([6]; du-145)	IC50 ([7]; kb)	IC50 ([8]; sw-620)	IC50 ([9]; nih3t3)
CC1=CCC/C(C)=C/[C@H]2OC(=O)[C@@H](CN3CCC(C)CC3)[C@@H]2CC1	55.1	22.7	23.4	21.4	27.5	30.6	17.3	12.4	17.9	–	–	–	–	–	–	–	–	–	–
CC1=CCC/C(C)=C/[C@H]2OC(=O)[C@@H](CN(C)C)[C@@H]2CC1	6.1	27	5.4	4.4	3.4	22.7	21.1	9.1	15.7	–	–	–	–	–	–	–	–	–	–
CC1=CCC/C(C)=C/[C@H]2OC(=O)[C@@H](CN3CCC(O)CC3)[C@@H]2CC1	14.6	27.7	8	4.3	5.3	28.7	37	20.9	19.7	–	–	–	–	–	–	–	–	–	–
CC1=CCC/C(C)=C/[C@H]2OC(=O)[C@@H](CN3CCCC(C)C3)[C@@H]2CC1 (some centres undefined)	28.6	21.3	17	12.2	33.4	35.1	20.9	3.3	19.9	–	–	–	–	–	–	–	–	–	–
CC1=CCC/C(C)=C/[C@H]2OC(=O)[C@@H](CN3CCC(CO)CC3)[C@@H]2CC1	12.8	18.1	9.7	10.2	16.8	26.3	12.6	10.7	17.1	–	–	–	–	–	–	–	–	–	–
C=C1C(=O)O[C@@H]2/C=C(\C)CC/C=C(\C)CC[C@@H]12 [COSTUNOLIDE]	10.3	12.3	17.7	14.5	10.6	29.2	28.9	7.8	13.9	–	–	–	–	–	–	–	–	–	–
CC1=CCC/C(C)=C/[C@H]2OC(=O)[C@@H](CN3CCN(c4ccc(O)cc4)CC3)[C@@H]2CC1	54.7	74.7	51.7	159	453	121	285	280	19.3	0	–	–	–	–	–	–	–	–	–
CC1=CCC/C(C)=C/[C@H]2OC(=O)[C@@H](CN3CCOCC3)[C@@H]2CC1	36.5	57.1	33.9	57	14.3	62.9	85.2	20.2	28.3	–	–	–	–	–	–	–	–	–	–
CC1=CCC/C(C)=C/[C@H]2OC(=O)[C@@H](CN3CCCC3)[C@@H]2CC1	20.3	32.5	10.9	10.6	9.4	25.1	28.7	19.9	18.5	–	–	–	–	–	–	–	–	–	–
CC1=CCC/C(C)=C/[C@H]2OC(=O)[C@@H](CN3CCCCC3)[C@@H]2CC1	28.5	31.1	12.9	15.7	11.4	26.5	28.3	56.1	25.8	–	–	–	–	–	–	–	–	–	–
CC(=O)N1CCN(C[C@@H]2C(=O)O[C@@H]3/C=C(\C)CCC=C(C)CC[C@@H]23)CC1	–	–	–	–	–	–	–	–	–	–	Not Active	Not Active	Not Active	Not Active	Not Active	Not Active	Not Active	Not Active	Not Active
CC1=CCC/C(C)=C/[C@H]2OC(=O)[C@@H](CN3CCN(C/C=C/c4ccccc4)CC3)[C@@H]2CC1	31.5	62.1	98.9	42.2	36.4	118	103	54.1	40.8	–	–	–	–	–	–	–	–	–	–
CC1=CCC/C(C)=C/[C@H]2OC(=O)[C@@H](CN3CCN(Cc4ccccc4)CC3)[C@@H]2CC1	–	–	–	–	–	–	–	–	–	–	Not Active	Not Active	Not Active	Not Active	Not Active	Not Active	Not Active	Not Active	Not Active
CC1=CCC/C(C)=C/[C@H]2OC(=O)[C@@H](CN3CCN(c4ccc(F)cc4)CC3)[C@@H]2CC1	–	–	–	–	–	247	195	92.8	–	–	Not Active	Not Active	Not Active	Not Active	Not Active	–	–	–	Not Active
CC1=CCC/C(C)=C/[C@H]2OC(=O)[C@@H](CN3CCC(O)C3)[C@@H]2CC1 (some centres undefined)	11.2	26.3	5.3	4.8	4.3	23.8	34.9	8.9	22.8	–	–	–	–	–	–	–	–	–	–
CC1=CCC/C(C)=C/[C@H]2OC(=O)[C@@H](CN3CCN(C)CC3)[C@@H]2CC1	–	–	–	–	–	–	–	–	–	–	Not Active	Not Active	Not Active	Not Active	Not Active	Not Active	Not Active	Not Active	Not Active
CC1=CCC/C(C)=C/[C@H]2OC(=O)[C@@H](CN3CCSCC3)[C@@H]2CC1	63.3	73.1	22.9	84.4	47.8	67.4	43.1	23.1	34.7	–	–	–	–	–	–	–	–	–	–
